This excerpt belongs to a sample that is enriched for hits.
HUVEC prolif 384: inhibitors of human endothelial cell proliferation | HUVEC proliferation, CellTiter-Glo luminescence, 72 h; hits give low values | viability, % at 10 µM (by protocol) | AID 648 | actives 1.1% (n = 86,000);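 active = viability at or below 30%; inactive = viability above 30%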;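 note: 100% = median luminescence of DMSO-only cell control wells on each plate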
HCT116 PTEN-null: PTEN-deleted cell growth suppression; HCT116 PTEN-null viability, CellTiter-Glo, 60 h; hits give low values; viability, % at 10 µM; actives 1.2% (n = 140,000);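 active = viability at or below a set limit, 4 SD under the median of all tested compounds, cut at about 3.7% in these data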;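 note: PTEN knockout HCT116 line with beta catenin targeted HCT116 as companion control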
Fibroblast inh: blocks proliferation of human lung fibroblasts. LL 47 human lung fibroblast viability, ATP luminescence; hits give low values. viability, % at 10 µM. actives 1.1% (n = 85,000);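 active = viability at or below 50% in the single dose screen; inactive = viability above 50%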;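 note: compound exposure lasted 72 h before the ATP readout; 100% = median luminescence of untreated cell-only wells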
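Test system: LL 47 human lung fibroblasts / Quantity: 1,150 cells in each well / Medium: IMEM growth medium with 15% fetal bovine serum / Incubation: 72 h compound exposure at 37 °C after overnight plating / Detection: CellTiter-Glo luminescence measuring cellular ATP / Read-out: % viability versus median cells-only luminescence / Benchmarks: cell-only wells, no compound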
H69AR growth 86K: growth inhibitors of human H69AR lung tumor cells; actives 6% (n = 85,000); AID 598; viability, % at 10 µM; H69AR lung tumor viability, ATP luminescence, 72 h; hits give low values;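 active = viability at or below 40%; inactive = viability above 40%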;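 note: multidrug resistant small cell line overexpressing MRP-1 efflux transporter; 100% = mean luminescence of untreated control wells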
HCT116 bCat-KO: beta-catenin-lacking colon tumor cell growth suppression; HCT116 beta-catenin knockout viability, CellTiter-Glo, 60 h; hits give low values; viability, % at 10 µM; actives 1.5% (n = 140,000);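 active = viability at or under a set limit, the compound median less 4 SD, cut at about 6% in these data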;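 note: 0% = Hyamine 1622 control at 20 µM and 100% = untreated cell control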
* marks the source's active call; other numbers are inactive results.

Results for CCOc1c(OC)ccc2c3c(c(=O)oc12)CCCC3 ?
HUVEC prolif 384: 109; HCT116 PTEN-null: 1.1*; Fibroblast inh: 97; H69AR growth 86K: 91; HCT116 bCat-KO: 0.5*

How did Cc1c(Cc2ccccc2)sc(NC(=O)/C=C/c2cccc3ccccc23)c1C(N)=O do in these assays?
HCT116 PTEN-null: 45; HCT116 bCat-KO: 43

How did CCNc1ccc2c(Cl)cc(=O)oc2c1 do in these assays?
HUVEC prolif 384: 95; HCT116 PTEN-null: 75; Fibroblast inh: 102; H69AR growth 86K: 37*; HCT116 bCat-KO: 65

What do the screens show for `N#Cc1nc(-c2cccc3ccccc23)oc1NCCN1CCCCC1`?
HUVEC prolif 384: 5.1*; HCT116 PTEN-null: 47; Fibroblast inh: 53; H69AR growth 86K: 13*; HCT116 bCat-KO: 57

Results for Cc1c(OCc2ccccc2)c(=O)ccn1Cc1ccc(Cl)cc1 ?
HUVEC prolif 384: 63; HCT116 PTEN-null: 63; Fibroblast inh: 85; H69AR growth 86K: 3.9*; HCT116 bCat-KO: 55

How did Cc1ccccc1NC(=O)C1CCN(c2cc(-c3ccccc3)nc3ncnn23)CC1 do in these assays?
HUVEC prolif 384: 104; HCT116 PTEN-null: 41; Fibroblast inh: 90; H69AR growth 86K: 37*; HCT116 bCat-KO: 62

How did Cc1cc(C=O)c(C)n1-c1ccc(Oc2ccc([N+](=O)[O-])cn2)cc1 do in these assays?
HCT116 PTEN-null: 66; HCT116 bCat-KO: 73

How did Cc1[nH]n(-c2ccccc2)c(=O)c1/C=N/NC(=O)COc1ccccc1[N+](=O)[O-] do in these assays?
HCT116 PTEN-null: 16; HCT116 bCat-KO: 24

Results for CC1=CC(C)(C)n2c(O)c(C3=NC(=S)NC3=O)c3cc(OC(=O)c4cccc5ccccc45)cc1c32 ?
HCT116 PTEN-null: 0.9*; HCT116 bCat-KO: 1.8*

Results for Cc1cccc2cc(C(c3nnnn3C3CCCC3)N3CCOCC3)c(=O)[nH]c12 (stereo not drawn) ?
HUVEC prolif 384: 97; HCT116 PTEN-null: 101; Fibroblast inh: 94; H69AR growth 86K: 94; HCT116 bCat-KO: 99

How did Nc1cc(CN2C(=O)c3ccccc3C2=O)cc(Cl)c1O do in these assays?
HUVEC prolif 384: 95; HCT116 PTEN-null: 94; Fibroblast inh: 101; H69AR growth 86K: 34*; HCT116 bCat-KO: 83

Results for Cc1cc(NCC2CCCO2)n2c(nc3ccccc32)c1C#N (stereo not drawn) ?
HUVEC prolif 384: 88; HCT116 PTEN-null: 90; Fibroblast inh: 102; H69AR growth 86K: 65; HCT116 bCat-KO: 106

What do the screens show for `C=CCNC(=O)C1CC1(c1ccccc1)c1ccccc1` (stereo not drawn)?
HCT116 PTEN-null: 95; HCT116 bCat-KO: 88

How did CN(C)CCN(C(=O)c1cc(Cl)sc1Cl)c1nc2ccc(F)cc2s1 do in these assays?
HCT116 PTEN-null: 91; HCT116 bCat-KO: 94

What do the screens show for `COc1ccc(N=C2C(=Nc3ccc(OC)cc3)N(c3ccc(OC)cc3)C(=S)N2c2ccccc2)cc1`?
HCT116 PTEN-null: 98; HCT116 bCat-KO: 94

Results for N=c1n(CCN2CCCC2)c2ccccc2n1CC(O)c1ccco1 (stereo not drawn) ?
HUVEC prolif 384: 86; HCT116 PTEN-null: 86; Fibroblast inh: 97; H69AR growth 86K: 84; HCT116 bCat-KO: 92

What do the screens show for `O=C(NCc1ccccn1)c1ccc(CNS(=O)(=O)c2cccc(Cl)c2)cc1`?
HCT116 PTEN-null: 108; HCT116 bCat-KO: 86

What do the screens show for `CCOC(=O)c1c(C)[nH]c(C(=O)CN2C(=O)NC(C)(c3ccc(C)cc3)C2=O)c1C` (stereo not drawn)?
HUVEC prolif 384: 97; HCT116 PTEN-null: 51; Fibroblast inh: 107; H69AR growth 86K: 39*; HCT116 bCat-KO: 59

Results for Clc1ccc(OCc2nn3c(-c4ccco4)nnc3s2)c(Cl)c1 ?
HUVEC prolif 384: 102; HCT116 PTEN-null: 91; Fibroblast inh: 94; H69AR growth 86K: 34*; HCT116 bCat-KO: 93

How did O=C(CNC(=S)N(Cc1ccccc1)Cc1cccnc1)NC1CCCC1 do in these assays?
HCT116 PTEN-null: 86; HCT116 bCat-KO: 105

Results for Cc1ccc(CSCCNS(=O)(=O)c2ccccc2)cc1 ?
HCT116 PTEN-null: 99; HCT116 bCat-KO: 88

How did O=C(CCN1CCN(CCC(=O)c2ccccc2)CC1)c1ccccc1 do in these assays?
HUVEC prolif 384: 96; Fibroblast inh: 93; H69AR growth 86K: 1.2*

What do the screens show for `CN(C)C(=O)c1ccc2c(c1[N+](=O)[O-])C(=O)c1ccccc1C2=O`?
HCT116 PTEN-null: 1.7*; HCT116 bCat-KO: 2.0*

High-throughput results from PubChem.
